According to ChEMBL document CHEMBL1123528, “Syntheses and in vitro evaluation of 4-(2-aminoethyl)-2(3H)-indolones and related compounds as peripheral prejunctional dopamine receptor agonists” (J Med Chem, 1986):
pEC50: −log10 of the molar value.

Species on record: Oryctolagus cuniculus
Test: Ability to stimulate peripheral prejunctional dopaminergic receptors by 50% inhibition of vasoconstrictor response to field stimulation in isolated perfused rabbit ear artery
Type: functional
How it was run: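 Isolated rabbit ear artery, perfused, constricted by electrical field (nerve) stimulation. The test drug was given in increasing concentrations, each left in contact with the tissue for 4 min, and the concentration was raised right after the response to nerve stimulation. For dopaminergic blockade, (S)-sulpiride superfusion began after the initial concentration-effect curve was obtained.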

SMILES	pEC50
NCCc1ccc(O)c2c1CC(=O)N2	6.94
CCCN(CCC)CCc1ccc2c(c1)CC(=O)N2	5.52
CCCN(CCC)CCc1ccc(O)c(NC(C)=O)c1	< 5.00
CCCN(CCC)CCc1cccc2c1CC(=O)N2 [ROPINIROLE]	7.00
CCCN(CCC)CCc1cccc(O)c1	6.15
CCCN(CCC)CCc1ccc2c(c1)NC(=O)C2	< 5.52
CCCN(CCC)CCc1ccc(O)c(NC=O)c1	6.12
CCCN(CCC)CCc1ccc(O)c2c1CC(=O)N2C	< 5.52
CCCN(CCC)CCc1ccc(O)c2c1C(C)(C)C(=O)N2	< 5.52
CCCN(CCC)CCc1ccc(O)c2c1C(C)C(=O)N2 (configuration not stated)	7.74
CCCN(CCC)CCc1ccc(O)cc1	7.10
NCCc1ccc(O)c(O)c1 [DOPAMINE]	7.14

Now from value to compound:

pEC50	SMILES
6.66	CCCN(CCC)CCc1ccc(O)c2c1C(C)(O)C(=O)N2 (configuration not stated)
7.55	CCCN(CCc1ccc(O)cc1)CCc1cccc2c1CC(=O)N2
< 5.52	NCCc1ccc2c(c1)CC(=O)N2
< 5.52	CCCN(CCC)CCc1ccc(OC)c2c1CC(=O)N2
7.28	O=C1Cc2c(CCNCCc3ccc(O)cc3)ccc(O)c2N1
